In data set [1] the test system is Human immunodeficiency virus 1. The data set is described as follows: Antiviral activity against HIV1 3B infected in human MT4 cells incubated for 5 days by MTT assay. Format: functional, organism-based. Conditions: Human immunodeficiency virus 1, 3B, MT4, 120 h. A digest of the protocol:
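MT-4 cells resuspended at 6×10^5 cells/mL and infected with 100-300 CCID50 of HIV-1 IIIB or HIV-2 ROD. Serial five-fold compound dilutions were tested in triplicate wells. After 5 days, viability was measured by MTT reduction with absorbance read at 540 and 690 nm, using the median OD of two or three wells.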
On the technique in general: Tetrazolium dyes change colour on reduction, which living cells bring about.

The nature of data set [2]: Cytotoxicity in mock-infected human MT4 cells assessed as reduction in cell viability incubated for 5 days by MTT assay. Format: cell-based. A digest of the protocol:
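Mock-infected MT-4 cells at 6×10^5 cells/mL were exposed to serial five-fold compound dilutions in triplicate wells in parallel with the infected series. After 5 days, viability was read by MTT at 540 and 690 nm from the median OD of two or three wells.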

In data set [3] the target is Human immunodeficiency virus type 1 reverse transcriptase (Human immunodeficiency virus 1, UniProt Q72547). The data set is described as follows: Inhibition of HIV1 reverse transcriptase RNase H activity expressed in Escherichia coli using 32P-labeled template 31Trna RNA and DNA oligonucleotide 21P.
A short description of data set [4]: Inhibition of HIV reverse transcriptase RNase H activity. Set-up: species or system Human immunodeficiency virus. A digest of the protocol: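 Wild-type HIV-1 BH10 RT (20-40 nM), expressed in E. coli, was incubated at 37°C in 50 mM Tris-HCl pH 8.0, 50 mM NaCl, 5 mM MgCl2 and 5% DMSO. Cleaved substrate was quantified over 0.2-100 μM compound against a DMSO-only control. IC50 was taken from dose-response curves.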

The nature of data set [5]: Apparent permeability in human Caco2 cells by LC analysis. Conditions: Caco-2. It counts as ADME, cell-based. A digest of the protocol:
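Transport was measured across Caco-2 cell monolayers, with nadolol and metoprolol as controls. Papp (cm/s) was calculated as (dCr/dt)×Vr/(A×C0), where dCr/dt is the cumulative receiver-chamber concentration over time.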
(Caco-2 cells form a polarised layer with tight junctions and transporters.)

The target in data set [6] is T1, Human immunodeficiency virus type 1 integrase (Human immunodeficiency virus 1, UniProt Q7ZJM1). The data set is described as follows: Inhibition of strand transfer activity of HIV1 integrase expressed in Escherichia coli using DNA complexes containing 32P-labeled INT1ST and non-labeled INT2.
In data set [7] the target is Human immunodeficiency virus type 1 integrase (Human immunodeficiency virus 1) (UniProt Q7ZJM1). The data set is described as follows: Inhibition of strand transfer activity of HIV1 integrase expressed in Escherichia coli at 0.1 to 10 uM using DNA complexes containing 32P-labeled INT1ST and non-labeled INT2. A digest of the protocol:
(§1)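 Wild-type HIV-1 IN, expressed in E. coli, was assayed for strand transfer with DNA complexes of 32P-labeled INT1ST and unlabeled INT2 at 1% DMSO. Percent inhibition was measured at […].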

For data set [8] the target is unchanged. Put plainly: Inhibition of strand transfer activity of HIV1 integrase expressed in Escherichia coli at 10 uM using DNA complexes containing 32P-labeled INT1ST and non-labeled INT2. A digest of the protocol:
as §1

The target of data set [9] is T1, Human immunodeficiency virus type 1 integrase. The data set is described as follows: Inhibition of HIV integrase strand transfer activity.

Consider 27 molecules from ChEMBL document CHEMBL4385647, “Design, synthesis and biological evaluation of 3-hydroxyquinazoline-2,4(1H,3H)-diones as dual inhibitors of HIV-1 reverse transcriptase-associated RNase H and integrase” (Bioorg Med Chem, 2019).

Molecules are shown by their SMILES. The source made the active and inactive calls. No cut-off for these calls is given here.

Sequence of Human immunodeficiency virus type 1 integrase (Human immunodeficiency virus 1) (Q7ZJM1 as listed by the source): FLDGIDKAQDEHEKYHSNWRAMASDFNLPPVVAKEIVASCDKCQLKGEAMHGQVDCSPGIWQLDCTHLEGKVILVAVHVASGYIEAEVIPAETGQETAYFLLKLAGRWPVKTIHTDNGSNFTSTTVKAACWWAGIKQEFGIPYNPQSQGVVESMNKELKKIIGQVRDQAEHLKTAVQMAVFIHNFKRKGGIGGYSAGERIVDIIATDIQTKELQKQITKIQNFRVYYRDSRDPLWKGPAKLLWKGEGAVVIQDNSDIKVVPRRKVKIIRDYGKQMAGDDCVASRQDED
T1 sequence (Q7ZJM1 whole entry): as the sequence (Q7ZJM1 as listed by the source) above

Consider `O=c1[nH]c2cc(NS(=O)(=O)c3cccc(C(F)(F)F)c3)ccc2c(=O)n1O`, for which, in data set [1], the EC50 was over 80.2 µM. In addition, in [2], the CC50 at 120 h was 80.2 µM. Moreover, the IC50 in data set [3] came out at 5.33 µM.

As to `O=C(Nc1ccc2[nH]c(=O)n(O)c(=O)c2c1)c1ccccc1F`, the EC50 in data set [1] was over 168 µM. Further, the CC50 at 120 h in data set [2] was 168 µM. Besides, the IC50 in data set [3] was 4.29 µM.

Regarding `O=C1Cc2cc(Cc3ccc(-c4ccccc4)cc3)ccc2C(=O)N1O`, half-maximal inhibition in data set [4] (IC50) required 0.8 µM.

Take `O=c1[nH]c2ccc(NS(=O)(=O)c3ccc4ccccc4c3)cc2c(=O)n1O`: in data set [1], the EC50 was over 208 µM. Further, in [5], the Papp is under 0.19 ×10⁻⁶ cm/s. Moreover, the cytotoxic concentration (CC50) at 120 h in data set [2] was 208 µM. Besides, the figures for the IC50 in data set [3] and in data set [6] were 0.41 µM and 0.85 µM, respectively.

Take `CC(C)(C)NCC(O)COc1cccc2c1CC(O)C(O)C2` (stereo unspecified) [NADOLOL]: the Papp in [5] stood at 0.09 ×10⁻⁶ cm/s.

The molecule `Cc1ccc(C(=O)Nc2ccc3c(=O)n(O)c(=O)[nH]c3c2)cc1` displayed an EC50 in data set [1] of over 10.9 µM. Besides, the 50% cytotoxic concentration (CC50) at 120 h in data set [2] was 10.9 µM. The IC50 in [3] stood at 2.74 µM.

In data set [4], `CCOC(=O)C(=O)CC(=O)/C=C/c1cccn1Cc1ccccc1Cl` returned an IC50 of 7.3 µM.

Molecule `Cc1cc(C)c(S(=O)(=O)Nc2ccc3c(=O)n(O)c(=O)[nH]c3c2)c(C)c1` showed an EC50 in data set [1] of over 154 µM. For the same molecule, the CC50 at 120 h in data set [2] was found to be 154 µM. The molecule further had an IC50 in [3] of 3.24 µM.

In data set [4], `NS(=O)(=O)c1ccc(-c2ccc(Cn3cc(O)c(=O)c(C(=O)O)c3)cc2)cc1` yielded an IC50 of 0.65 µM.

In the case of `Cc1nnc(C(=O)NC(C)(C)c2nc(C(=O)NCc3ccc(F)cc3)c(O)c(=O)n2C)o1`, the EC50 in [1] is 0.015 µM. Besides, the 50% cytotoxic concentration (CC50) at 120 h in [2] turned out to be 6.51 µM.

In the case of `COCCc1ccc(OCC(O)CNC(C)C)cc1` (stereo unspecified) [METOPROLOL], the Papp in [5] amounted to 14.7 ×10⁻⁶ cm/s.

The molecule `O=c1[nH]c2cc(NS(=O)(=O)c3ccc(-c4ccccc4)cc3)ccc2c(=O)n1O` gave an EC50 in [1] of over 305 µM. Also, the CC50 at 120 h in [2] was over 305 µM. Besides, the IC50 in data set [3] amounted to 11.7 µM.

The molecule `O=c1[nH]c2cc(NS(=O)(=O)c3ccc(F)cc3)ccc2c(=O)n1O` had an EC50 in data set [1] of over 356 µM. Also, the CC50 at 120 h in [2] is over 356 µM. Besides, the midpoint of inhibition in data set [3], the IC50, lay at 5.68 µM.

Turning to `Cc1cccc(S(=O)(=O)Nc2ccc3c(=O)n(O)c(=O)[nH]c3c2)c1`, the EC50 in [1] was over 310 µM. Besides, in [2], the CC50 at 120 h came to 310 µM. For the same molecule, it took 4.1 µM to reach half-maximal inhibition in [3] (IC50).

As to `O=C(Nc1ccc2c(=O)n(O)c(=O)[nH]c2c1)c1ccc(F)cc1`, the EC50 in [1] was over 43 µM. The CC50 at 120 h in [2] was 43 µM. For the same molecule, the 50% inhibitory concentration (IC50) in data set [3] is 3.73 µM.

For `O=c1[nH]c2ccc(NS(=O)(=O)c3ccccc3)cc2c(=O)n1O`, the EC50 in data set [1] is over 213 µM. The CC50 at 120 h in data set [2] came to 213 µM. The same molecule gave an IC50 in data set [3] of 1.19 µM.

In data set [1], `O=c1[nH]c2ccc(NS(=O)(=O)c3cccc(C(F)(F)F)c3)cc2c(=O)n1O` yielded an EC50 of over 176 µM. Further, the CC50 at 120 h in data set [2] was found to be 176 µM. The same molecule yielded an IC50 in data set [3] of 2 µM.

Take `O=C(Nc1ccc2c(=O)n(O)c(=O)[nH]c2c1)c1ccccc1`: in [1], the EC50 was over 36.6 µM. For the same molecule, the CC50 at 120 h in [2] amounted to 36.6 µM. For the same molecule, inhibition in data set [3] was half-maximal at 2.52 µM (IC50).

Regarding `COc1ccc(Cc2nc(O)c(O)c(C(=O)O)n2)cc1Br`, the IC50 in data set [4] came to 1.4 µM. This lies in the single-digit micromolar range.

`CC(C)c1ccc(O)c(=O)c(O)c1` [BETA-THUJAPLICINOL]: the EC50 in data set [1] is over 2.83 µM. Moreover, the IC50 in data set [4] came out at 3.8 µM; in data set [3], 1.98 µM. Further, the CC50 at 120 h in data set [2] was 2.83 µM.

Molecule `O=C(Nc1ccc2c(=O)n(O)c(=O)[nH]c2c1)c1ccc(C(F)(F)F)cc1` registered an EC50 in [1] of over 316 µM. Also, the CC50 at 120 h in data set [2] came out at 316 µM. Besides, in data set [3], the IC50 stood at 6.09 µM.

Molecule `NCc1ccc(-c2ccc(Cc3cc(=O)n(O)c4ncccc34)cc2)cc1` returned a half-inhibitory concentration (IC50) in data set [4] of 0.045 µM.

For `O=c1[nH]c2ccc(NS(=O)(=O)c3ccc(F)cc3)cc2c(=O)n1O`, in [1], the EC50 is over 199 µM. Moreover, the CC50 at 120 h in [2] is 199 µM. This molecule also had an IC50 in data set [3] of 2.25 µM.

`CC(C)(C)c1ccc(S(=O)(=O)Nc2ccc3c(=O)n(O)c(=O)[nH]c3c2)cc1` returned an EC50 in data set [1] of over 307 µM. Also, the inhibition result in data set [7] was “Active”. The CC50 at 120 h in data set [2] amounted to 307 µM. The molecule further had an inhibition in data set [8] of 50 to 60%. For the same molecule, the midpoint of inhibition in data set [3], the IC50, lay at 5.88 µM.

Regarding `O=c1[nH]c2cc(NS(=O)(=O)c3ccc4ccccc4c3)ccc2c(=O)n1O`, the EC50 in [1] is over 220 µM. Also, in data set [7], the inhibition entry was “Active”. In data set [2], the half-maximal cytotoxic concentration (CC50) at 120 h was 220 µM. Also, in data set [8], the inhibition lay in the range of 50 to 60%. For the same molecule, the IC50 in data set [3] is 20.1 µM.

The molecule `O=C(Nc1ccc2c(=O)n(O)c(=O)[nH]c2c1)c1cccc(F)c1` displayed an EC50 in data set [1] of over 39.8 µM. In addition, in data set [2], the CC50 at 120 h is 39.8 µM. Moreover, in [3], the IC50 was determined as 3.73 µM.

As for `O=C(NCc1c(F)cc(F)cc1F)c1cn2c(c(O)c1=O)C(=O)N1[C@H]3CC[C@H](C3)O[C@@H]1C2` [BICTEGRAVIR], it took 0.0075 µM to reach half-maximal inhibition in data set [9] (IC50).

The term EC50 denotes the concentration needed to bring the measured effect to its halfway point. Read a low EC50 as greater potency. The CC50 is the concentration giving 50% cytotoxicity. The term IC50 denotes the concentration that inhibits the measured activity by half. The low end stands for inhibition by little substance, the high end for a need for much substance. The Papp is the rate of passage across a membrane or cell layer, normalised by area and donor concentration. In general, inhibition refers to the drop in the measured response relative to a control, in per cent.
